The source of these data is PMC9082783 (RSC Advances, 2018).

The term IC50 denotes the midpoint of a concentration-inhibition curve. In general, Ki refers to the dissociation constant of the complex between target and ligand, obtained from inhibition or displacement. A high value points to weaker binding.

Molecules are shown by their SMILES. Entries after “also recorded” stand apart in the source; their conditions may differ. Where two headings read alike, the source gives them in different places.

The nature of one series: Hemolytic activity. It counts as cell-based. To be noted: bovine, erythrocyte (RBC) suspension, pH 7.4. An outline of the steps: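 Bovine blood collected in EDTA, diluted in 0.9% NaCl and centrifuged at 1000 × g for 10 min. Erythrocytes were resuspended in PBS pH 7.4. Test compound solution (10 mg/mL stock) was mixed with the RBC suspension and incubated 30 min at room temperature. PBS served as negative control, Triton X-100 as positive control. Triplicate runs; mean ± SEM; % hemolysis calculated by formula.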

The target in series [1] is T1, Jack bean urease (Canavalia ensiformis, UniProt P07374). The series is described as follows: In vitro urease inhibitory activity. It counts as biochemical.
T1 sequence (P07374 whole entry, looked up): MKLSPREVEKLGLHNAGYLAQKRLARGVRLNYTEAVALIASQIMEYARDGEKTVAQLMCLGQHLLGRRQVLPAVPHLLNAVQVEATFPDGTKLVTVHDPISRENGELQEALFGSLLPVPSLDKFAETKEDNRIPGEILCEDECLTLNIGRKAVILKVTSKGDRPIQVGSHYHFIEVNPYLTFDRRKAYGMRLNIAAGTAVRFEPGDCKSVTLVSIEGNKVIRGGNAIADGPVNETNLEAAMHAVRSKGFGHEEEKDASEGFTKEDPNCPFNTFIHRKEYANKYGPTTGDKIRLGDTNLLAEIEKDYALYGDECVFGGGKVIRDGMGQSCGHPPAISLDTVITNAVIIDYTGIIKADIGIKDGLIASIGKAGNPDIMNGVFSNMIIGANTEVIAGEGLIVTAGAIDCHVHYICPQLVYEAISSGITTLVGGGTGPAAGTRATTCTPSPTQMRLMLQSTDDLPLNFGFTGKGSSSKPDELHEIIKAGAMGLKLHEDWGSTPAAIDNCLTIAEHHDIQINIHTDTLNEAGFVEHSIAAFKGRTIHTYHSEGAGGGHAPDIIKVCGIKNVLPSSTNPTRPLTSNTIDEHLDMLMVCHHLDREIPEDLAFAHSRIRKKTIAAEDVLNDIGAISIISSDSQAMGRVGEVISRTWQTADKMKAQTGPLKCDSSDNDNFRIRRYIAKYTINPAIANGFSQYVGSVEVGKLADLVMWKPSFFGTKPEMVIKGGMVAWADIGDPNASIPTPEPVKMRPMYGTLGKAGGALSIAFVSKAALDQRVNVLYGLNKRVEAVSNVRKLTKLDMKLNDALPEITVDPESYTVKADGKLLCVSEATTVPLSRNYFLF
The target in series [2] is T1, Jack bean urease. Briefly: Kinetic analysis of urease inhibition. It counts as biochemical. The method in brief: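 Jack bean urease (5 U/mL enzyme solution) in potassium phosphate buffer (10 mM K2HPO4, 1 mM EDTA, 10 mM LiCl, pH 8.2) at 37 °C. Ammonia read by indophenol method at 625 nm. Initial velocities taken from per-minute readings up to 10 min. Mode from Lineweaver–Burk plots; Ki from secondary plot with linear least-squares fit.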

Turning to `CCOc1ccc(NC(=O)CCCSc2nnc(CCCc3c[nH]c4ccccc34)o2)cc1` [Compound 8a], in the series “Hemolytic activity”, the hemolysis at 30 min was found to be 3.16 ± 0.05%. At Jack bean urease [1], this compound came in with an IC50 of 52.3 ± 4.4 nM.

Turning to `CCc1ccccc1NC(=O)CCCSc1nnc(CCCc2c[nH]c3ccccc23)o1` [Compound 8b], the hemolysis at 30 min in the series “Hemolytic activity” was determined as 2.41 ± 0.03%. Further, the IC50 at Jack bean urease [1] was 54.2 ± 21.1 nM.

For `CCc1ccc(NC(=O)CCCSc2nnc(CCCc3c[nH]c4ccccc34)o2)cc1` [Compound 8c], the hemolysis at 30 min in “Hemolytic activity” worked out at 0.62 ± 0.02%. This compound also displayed an IC50 against Jack bean urease [1] of 17.5 ± 6.5 nM. The same compound came in with a Ki on Jack bean urease [2] of 3 nM. Also, the “Vmax (ΔA/Min)” value on Jack bean urease [2] (8c concentration 0.017 μM) is on record as 6.119 × 10^−5 ΔA/Min; at Jack bean urease [2] (8c concentration 0.034 μM), 4.599 × 10^−5 ΔA/Min. For the same compound, the Inhibition type result at Jack bean urease [2] (Lineweaver-Burk plot) was “non-competitively; also recorded: Non-competitive”.

Consider `Cc1ccccc1NC(=O)CCCSc1nnc(CCCc2c[nH]c3ccccc23)o1` [Compound 8d], for which the hemolysis at 30 min in the series “Hemolytic activity” came out at 5.18 ± 0.03%. At Jack bean urease [1], this compound registered an IC50 of 71.7 ± 15.2 nM.

In “Hemolytic activity”, `Cc1cccc(NC(=O)CCCSc2nnc(CCCc3c[nH]c4ccccc34)o2)c1` [Compound 8e] displayed a hemolysis at 30 min of 5.92 ± 0.02%. The compound also showed an IC50 on Jack bean urease [1] of 32.3 ± 11.9 nM.

Compound `Cc1ccc(NC(=O)CCCSc2nnc(CCCc3c[nH]c4ccccc34)o2)cc1` [Compound 8f] yielded a hemolysis at 30 min in “Hemolytic activity” of 3.51 ± 0.04%. For the same compound, on Jack bean urease [1], the IC50 came to 102 ± 29.9 nM.

In turn, `Cc1ccc(NC(=O)CCCSc2nnc(CCCc3c[nH]c4ccccc34)o2)c(C)c1` [Compound 8g, N-(2,4-dimethylphenyl)-4-({5-[3-(1H-indol-3-yl)propyl]-1,3,4-oxadiazol-2-yl}sulfanyl)butanamide] displayed a hemolysis at 30 min in the series “Hemolytic activity” of 1.41 ± 0.01%. On Jack bean urease [1], this compound showed an IC50 of 200 ± 12.2 nM.

For the compound `Cc1cccc(C)c1NC(=O)CCCSc1nnc(CCCc2c[nH]c3ccccc23)o1` [Compound 8h], the hemolysis at 30 min in the series “Hemolytic activity” was determined as 2.63 ± 0.02%. This compound showed an IC50 on Jack bean urease [1] of 25.1 ± 8.3 nM.

`Cc1cc(C)cc(NC(=O)CCCSc2nnc(CCCc3c[nH]c4ccccc34)o2)c1` [Compound 8i]: the hemolysis at 30 min in the series “Hemolytic activity” turned out to be 7.32 ± 0.03%. The same compound returned an IC50 against Jack bean urease [1] of 124 ± 31.8 nM.

The compound `CCc1cccc(C)c1NC(=O)CCCSc1nnc(CCCc2c[nH]c3ccccc23)o1` [Compound 8j] showed a hemolysis at 30 min in “Hemolytic activity” of 9.63 ± 0.05%. This compound displayed an IC50 against Jack bean urease [1] of 37.5 ± 5.8 nM.

With `NC(N)=S` [Thiourea, reference compound], the IC50 at Jack bean urease [1] (read-out: Urease activity IC50 ± SEM, Jack bean urease 5 U/mL, 100 mM urea, pH 8.2, 30 min at 37 °C, triplicate) was 4750 ± 54.6 nM.

Consider `CC(C)(C)CC(C)(C)c1ccc(OCCO)cc1` [Triton X, reference compound], for which the hemolysis at 30 min in the series “Hemolytic activity” was determined as 89.11 ± 0.01%.
